# Compounds with a hit are over-represented: about 2.3% of the library has one in this group of screens.
# TDP2 absorb = blocks human TDP2 phosphodiesterase activity | 370,000 tested, 0.34% active | recombinant TDP2, T5PNP hydrolysis, p-nitrophenol absorbance 415 nm | inhibition, % at 12.8 µM | AID 720702 | O95551;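 active = inhibition above the mean of all tested compounds plus 3 SD, set per campaign, cut at about 25% in these data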;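 note: 0% = DMSO with enzyme and 100% = buffer with substrate but no TDP2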
#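 System – recombinant human TDP2 · Quantity – TDP2 enzyme at 120 nM final · Doses – single concentration, 12.8 µM nominal, with 1% DMSO · Incubation – 2 h at 37 °C · Measured by – epi absorbance of p-nitrophenol freed from T5PNP by hydrolysis · Read-out – % inhibition relative to enzyme-containing and enzyme-free wells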
# Apaf-1 inh = blocks human Apaf-1 apoptosome activity; O14727; reconstituted apoptosome caspase-3 activity, DEVD-Rh110 fluorescence; inhibition, % at 20 µM; 330,000 tested, 0.71% active; AID 489030; active = inhibition of at least 40% at 20 µM;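 note: plate controls were DMSO wells for no effect and DEVD-CHO caspase inhibitor wells for full effect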
# Target sequence (O14727 whole entry, looked up): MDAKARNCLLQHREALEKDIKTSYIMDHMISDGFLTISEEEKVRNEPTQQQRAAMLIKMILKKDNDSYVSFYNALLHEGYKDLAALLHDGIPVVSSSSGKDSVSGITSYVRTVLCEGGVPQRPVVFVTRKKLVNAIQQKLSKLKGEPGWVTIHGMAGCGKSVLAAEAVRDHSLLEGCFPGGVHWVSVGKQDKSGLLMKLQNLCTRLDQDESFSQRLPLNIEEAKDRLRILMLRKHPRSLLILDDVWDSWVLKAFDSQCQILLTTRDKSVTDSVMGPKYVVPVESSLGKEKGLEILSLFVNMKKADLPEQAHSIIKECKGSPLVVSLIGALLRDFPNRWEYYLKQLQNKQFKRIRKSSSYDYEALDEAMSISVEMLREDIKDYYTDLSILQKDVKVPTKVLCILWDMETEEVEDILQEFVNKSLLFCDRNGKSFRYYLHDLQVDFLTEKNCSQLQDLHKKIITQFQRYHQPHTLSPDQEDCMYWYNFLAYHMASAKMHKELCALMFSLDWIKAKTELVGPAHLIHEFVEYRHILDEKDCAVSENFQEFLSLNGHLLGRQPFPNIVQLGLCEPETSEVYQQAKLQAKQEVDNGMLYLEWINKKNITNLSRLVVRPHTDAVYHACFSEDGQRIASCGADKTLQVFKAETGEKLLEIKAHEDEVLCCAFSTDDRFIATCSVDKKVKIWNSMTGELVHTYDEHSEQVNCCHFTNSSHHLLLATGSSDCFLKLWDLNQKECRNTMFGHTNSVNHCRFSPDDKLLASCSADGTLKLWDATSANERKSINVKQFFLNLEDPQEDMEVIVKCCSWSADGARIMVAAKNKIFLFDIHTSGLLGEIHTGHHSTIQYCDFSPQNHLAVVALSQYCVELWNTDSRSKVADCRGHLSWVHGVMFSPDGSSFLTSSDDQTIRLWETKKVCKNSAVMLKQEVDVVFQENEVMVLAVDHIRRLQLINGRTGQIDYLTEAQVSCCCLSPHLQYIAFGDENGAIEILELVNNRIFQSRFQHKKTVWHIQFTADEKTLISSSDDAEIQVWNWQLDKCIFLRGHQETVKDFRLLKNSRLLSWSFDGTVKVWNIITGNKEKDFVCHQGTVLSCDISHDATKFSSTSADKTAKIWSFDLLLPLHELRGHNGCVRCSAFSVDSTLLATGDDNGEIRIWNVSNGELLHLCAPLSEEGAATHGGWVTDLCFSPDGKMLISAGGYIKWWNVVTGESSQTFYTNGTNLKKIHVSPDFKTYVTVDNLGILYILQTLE
#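 System: Apoptosome proteins | Medium: Hepes pH 7.5 with detergent and BSA | Also added: Cytochrome c trigger plus (Z-DEVD)2-Rh110 caspase-3 substrate | Incubation: 30 min compound preincubation, 50 min activation, room temperature | Detection: Rhodamine 110 fluorescence at Ex 480/Em 540 nm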
# PAFAH1B2 inh = PAFAH1B2 (human) inhibition. 340,000 tested, 1.2% active. inhibition, % at 3.39 µM. recombinant PAFAH1B2, FP-rhodamine activity probe, fluorescence polarization. P68402;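 active = inhibition above the mean of all tested compounds plus 3 SD, cut at about 24% in these data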;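 note: 0% = enzyme with DMSO and 100% = wells lacking PAFAH1B2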
# PAFAH2 inh = inhibitors of human PAFAH2; AID 492956; inhibition, % at 3.39 µM; recombinant PAFAH2, FP-rhodamine activity probe, fluorescence polarization; Q99487; 340,000 tested, 0.99% active;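 active = inhibition above the mean over all tested compounds plus 3 SD, cut at about 30% in these data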;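 note: inhibitors block probe labeling of enzyme so polarization drops; 0% = enzyme with DMSO and 100% = wells lacking PAFAH2 protein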
# PAFAH1B3 inh = inhibitors of human PAFAH1B3; recombinant PAFAH1B3, FP-rhodamine probe, fluorescence polarization; inhibition, % at 3.39 µM; 340,000 tested, 0.28% active;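 active = inhibition above the screen-wide average of all tested compounds plus 3 SD, cut at about 25% in these data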;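 note: 0% = enzyme with DMSO only and 100% = wells lacking PAFAH1B3 protein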
# Apaf-1 inh conf = Apaf-1 inhibition, single-dose confirmed | 1,800 tested, 25% active | AID 504614 | reconstituted apoptosome, caspase-3 DEVD-Rh110 fluorescence | shares compounds with Apaf-1 inh | inhibition, % at 20 µM;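 active = mean inhibition of at least 40% at 20 µM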;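 note: plate controls were DMSO wells for no effect and DEVD-CHO caspase inhibitor control wells for full effect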
# Rh110 interf inh = interferes with Rh110 fluorescence, flagging false Apaf-1 inhibitors; shares compounds with Apaf-1 inh; Rh110 fluorescence interference, quenched caspase reaction; activation (fluorescence interference), % at 20 µM; 1,800 tested, under 10 active;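 active = signal rise of 40% or more at 20 µM, treated as a fluorescence artifact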
# Apaf1 inh interf = Apaf-1 inhibitor counter-screen fluorescence artifact; shares compounds with Apaf-1 inh; fluorescence interference counterscreen, Apaf-1 assay format; IC50, µM; 460 tested, under 10 active; call rule not given here
# Numbers without * were called inactive; / = no result given.
SMILES,TDP2 absorb,Apaf-1 inh,PAFAH1B2 inh,PAFAH2 inh,PAFAH1B3 inh,Apaf-1 inh conf,Rh110 interf inh,others
COc1ccc(OC)c(CN2C(=O)CCCC2(C)c2nnnn2C2CCCC2)c1 (stereo unspecified),-2,/,/,/,/,/,/,
COc1ccc(N/C=C2\CCc3ccccc3C2=O)cc1,-7,79*,0,4,0,36,16,
CN(Cc1ccccc1)S(=O)(=O)c1cccc(C(=O)OCC2CCCCC2)c1,-4,/,/,/,/,/,/,
COc1ccccc1C1/C(=C(\O)c2ccc3c(c2)OCCO3)C(=O)C(=O)N1CCCn1ccnc1 (stereo unspecified),11,45*,2,4,5,12,-1,
COc1ccc(/C=N/NC(=O)CCn2cnc(-c3ccccc3)c2-c2ccccc2)cc1,9,54*,1,-6,6,44*,11,Apaf1 inh interf=>100
COc1ccc(CN2C(C(=O)NCC(C)C)CSCCS2(=O)=O)cc1 (stereo unspecified),-8,/,/,/,/,/,/,
CCc1ccc(S(=O)(=O)/N=C2\C=C(NS(=O)(=O)c3ccccc3)C(=O)c3ccccc32)cc1,18,57*,0,34*,6,51*,2,Apaf1 inh interf=>100
COc1cc(/C=C/C(=O)OCC(=O)N2CCC(Cc3ccccc3)CC2)ccc1O,1,2,-2,14,6,/,/,
Cc1onc(-c2ccccc2Cl)c1C(=O)NCc1ccc2c(c1)cc(C)n2C,1,53*,10,6,11,19,1,
COc1ccc(-n2nc3ccc(N)cc3n2)cc1Cl,22,95*,6,10,15,55*,9,Apaf1 inh interf=>100
CCN1CCN(C2=C(NS(=O)(=O)c3ccc(NC(C)=O)cc3)C(=O)c3ccccc3C2=O)CC1,20,74*,12,4,18,32,2,
O=S1(=O)c2ccc(N3CCC[C@H]3CO)cc2OCCCN1C1CC1,2,/,/,/,/,/,/,
COC(=O)C(C(C)=O)C1=C/C(=N\S(=O)(=O)c2ccc(C)cc2)c2ccccc2C1=O (stereo unspecified),/,21,1,4,1,/,/,
CCc1ccc(CCNC(=O)OCCCN2CCC3(CCC(C)CC3)C2=O)cc1 (stereo unspecified),4,/,/,/,/,/,/,
CC[C@@H](C)[C@@H]1CN([C@@H](C)CN2CCC[C@H]2CN2C(N)=NC[C@@H]2Cc2ccccc2)C(=N)N1CCc1ccc(Cl)c(Cl)c1,/,71*,0,4,7,6,6,
CCCCC[n+]1ccn(C2=C([O-])c3ccccc3C(=O)/C2=N\S(=O)(=O)c2ccccc2)c1,8,53*,5,4,23,62*,8,Apaf1 inh interf=>100
CC1(C)Nc2ccc(O)cc2-c2c1ssc2=S,5,51*,3,10,7,34,15,
COc1ccc(-c2noc(C3CCCN(C(=O)N[C@@H]4C[C@H]4c4ccccc4)C3)n2)cc1 (stereo partly specified),9,/,/,/,/,/,/,
Nc1ncnc2c1C1(CCCCC1)Cc1ccccc1-2,7,10,20,3,5,/,/,
CCOC(=O)Cn1cc(CN2C(C(=O)OC)CN(C3CC3)CCS2(=O)=O)nn1 (stereo unspecified),5,/,/,/,/,/,/,
OC1OC2COC(c3ccccc3)OC2C(O)C1O (stereo unspecified),-3,/,/,/,/,/,/,
COc1cc(OC)cc(-c2sc3ccc(OC)cc3c2C#CC2(N)CCCCC2)c1,8,67*,1,-4,-7,23,2,
Brc1ccc(-c2csc(N3CCC(c4nn[nH]n4)CC3)n2)cc1,10,/,/,/,/,/,/,
CCCCNC(=O)C[C@H]1C[C@@]2(C(=O)OC)C(=C[C@H](C3CCCC3)O[C@@H]2C)N(CCc2ccc(OC)c(OC)c2)C1=O,-10,/,/,/,/,/,/,
CC1(C)CC2CC(C)(CN2C(=O)Cc2ccccc2)C1 (stereo unspecified),-5,3,5,1,-2,/,/,
SMILES,TDP2 absorb,Apaf-1 inh,PAFAH1B2 inh,PAFAH2 inh,PAFAH1B3 inh,Apaf-1 inh conf,Rh110 interf inh,others
CCCCCCCCN1C(=O)[C@@H](CC(=O)NCc2cccc(C(F)(F)F)c2)C[C@@]2(C(=O)OC)C1=C[C@H](C(C)C)O[C@@H]2C1CC1,2,/,/,/,/,/,/,
NS(=O)(=O)c1ccc(NNC(=O)c2ccccc2)cc1,5,1,/,/,/,/,/,
O=C(OCC(=O)C12CC3CC(CC(C3)C1)C2)c1ccc(O)cc1,3,12,26*,84*,1,/,/,
CCC(C)(C)c1ccc(OCCCC[n+]2ccccc2)c(C(C)(C)CC)c1,-9,51*,-2,-1,3,31,17,
CC(=O)c1ccc(S(=O)(=O)N2CCC(c3nc4ccccc4[nH]3)CC2)cc1,-3,20,1,-9,1,/,/,
CN(C)CCOc1ccc(-c2c(-c3ccsc3)sc3ccccc23)cc1,-3,71*,2,2,-4,24,13,
Cc1cc(C)cc(OCC(=O)Nc2ccc(N3CCCC3)cc2)c1,/,41*,-2,8,3,21,7,
CC1=NN(c2ccc(C)cc2C)C(=O)C1C(c1cccc(O)c1)C1C(=O)N(c2ccc(C)cc2C)N=C1C (stereo unspecified),71*,85*,2,2,1,27,-2,
CC(=O)O[C@@H]1C=C[C@@H](C#Cc2ccc(C(C)(C)C)cc2)O[C@@H]1COC(=O)Nc1ccccc1,-8,/,/,/,/,/,/,
O=C(NC(=S)NNC(=O)c1cc2ccccc2cc1O)c1ccco1,-22,-22,5,16,15,/,/,
COC(=O)[C@H](CC(C)C)N(CCCc1cn(Cc2ccccc2)nn1)S(=O)(=O)c1ccccc1Br,-19,/,/,/,/,/,/,
CCCC1=NN(c2ccc([N+](=O)[O-])cc2)C(=O)/C1=C\N(C)C,6,10,-3,-8,1,/,/,
O=C(O)C1=C[C@H](c2ccc(C(F)(F)F)cc2)C[C@H](OCc2ccc(CO)cc2)O1,4,3,40*,6,3,/,/,
CN1CCC(N[C@@H](Cc2c[nH]c3ccccc23)C(=O)NCCCc2ccccc2)(C(=O)NCCc2c[nH]c3ccccc23)CC1,-9,/,/,/,/,/,/,
COc1ccc(/C=C2\SC(=S)N(CC(=O)N(C)C3CCS(=O)(=O)C3)C2=O)cc1 (stereo unspecified),-3,20,3,1,1,/,/,

# High-throughput results (PubChem BioAssay)
